# Results: ChEMBL document CHEMBL3739331, “Synthesis and Bioactivities of Kanamycin B-Derived Cationic Amphiphiles” (J Med Chem, 2015)
# Active and inactive are the calls of the source. No cut-off for these calls is given here.
# Experiments:
# Salmonella enterica = assay: Antibacterial activity against Salmonella enterica ATCC 14028 by microdilution method; format: functional
# Summary of the method: (§1)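 Broth microdilution MIC against the named bacterial strain, reported in μg/mL; each determination run at least in duplicate.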
# [1] = Activity of AAC(6')-1e/APH(2'')-1a (unknown origin) assessed as compound acetylation activity by Ellman's method
# [2] = system: Mycobacterium tuberculosis; assay: Activity of Mycobacterium tuberculosis AAC(2')-1c assessed as compound acetylation activity by Ellman's method
# Candida albicans [3] = assay: Antifungal activity against azole-resistant Candida albicans MYA-1237 after 48 hrs by microbroth dilution method; format: functional; conditions: MYA-1237, 48 h
# Summary of the method: (§2)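 Yeast MIC by broth microdilution, run in duplicate. The aminoglycoside compounds are read as MIC-0 (complete inhibition). Azoles are read as MIC-2 (50% inhibition).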
# [4] = system: Bacillus subtilis subsp. subtilis str. 168; assay: Activity of Bacillus subtilis 168 APH(2'')-1a assessed as compound phosphorylation activity by Ellman's method
# Klebsiella pneumoniae = assay: Antibacterial activity against Klebsiella pneumoniae ATCC 27736 by microdilution method; format: functional; summary of the method: as §1
# Acinetobacter baumannii = assay: Antibacterial activity against Acinetobacter baumannii ATCC 19606 by microdilution method; format: functional; summary of the method: as §1
# [5] = Hemolytic activity against mouse RBC at 62.5 ug/ml after 60 mins; format: ADME, cell-based, Erythrocyte; conditions: red blood cells, read-out: Activity
# [6] = Hemolytic activity against mouse RBC at 7.8 ug/ml after 60 mins; format: ADME, cell-based, Erythrocyte; conditions: red blood cells, read-out: Activity
# Candida albicans [7] = assay: Antifungal activity against azole-resistant Candida albicans ATCC 10231 after 48 hrs by microbroth dilution method; format: functional; conditions: ATCC 10231, 48 h; summary of the method: as §2
# Staphylococcus aureus [8] = assay: Antibacterial activity against Staphylococcus aureus NRS382 (USA 100) by microdilution method; format: functional; summary of the method: as §1
# Enterococcus = assay: Antibacterial activity against vancomycin-resistant Enterococcus by microdilution method; format: functional
# Summary of the method: (§3)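 Broth microdilution MIC, in μg/mL, against a panel of Gram-positive and Gram-negative strains. Run at least in duplicate.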
# Candida albicans [9] = assay: Antifungal activity against azole-resistant Candida albicans ATCC 64124 after 48 hrs by microbroth dilution method; format: functional; conditions: ATCC 64124, 48 h; summary of the method: as §2
# Candida albicans [10] = assay: Antifungal activity against azole-susceptible Candida albicans ATCC MYA-2876 after 48 hrs by microbroth dilution method; format: functional; conditions: ATCC MYA-2876, 48 h; summary of the method: as §2
# Candida albicans [11] = assay: Antifungal activity against azole-resistant Candida albicans ATCC 90819 after 48 hrs by microbroth dilution method; format: functional; conditions: ATCC 90819, 48 h; summary of the method: as §2
# Staphylococcus aureus [12] = assay: Antibacterial activity against methicillin-resistant Staphylococcus aureus by microdilution method; format: functional; summary of the method: as §3
# Candida albicans [13] = assay: Antifungal activity against azole-susceptible Candida albicans ATCC MYA-2310 after 48 hrs by microbroth dilution method; format: functional; conditions: ATCC MYA-2310, 48 h; summary of the method: as §2
# Staphylococcus aureus [14] = assay: Antibacterial activity against Staphylococcus aureus NRS22 (USA 600) by microdilution method; format: functional; summary of the method: as §1
# Staphylococcus aureus [15] = assay: Antibacterial activity against Staphylococcus aureus NRS385 (USA 300) by microdilution method; format: functional; summary of the method: as §3
# Bacillus subtilis = assay: Antibacterial activity against Bacillus subtilis 168 by microdilution method; format: functional; conditions: subsp. subtilis str. 168; summary of the method: as §1
# Escherichia coli = assay: Antibacterial activity against Escherichia coli MC1061 by microdilution method; format: functional; summary of the method: as §3
# [16] = system: Mycolicibacterium smegmatis; assay: Antibacterial activity against Mycobacterium smegmatis MC2 155 by microdilution method; format: functional; conditions: str. MC2 155; summary of the method: as §3
# Serratia marcescens = assay: Activity of Serratia marcescens AAC(6')-2d assessed as compound acetylation activity by Ellman's method
# [17] = Hemolytic activity against mouse RBC at 100 to 500 ug/ml after 60 mins; format: ADME, cell-based; conditions: erythrocyte, 1 h
# Aspergillus nidulans = assay: Antifungal activity against Aspergillus nidulans ATCC 38163 after 48 hrs by microbroth dilution method; format: functional; conditions: ATCC 38163, 48 h
# Summary of the method: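 Filamentous fungus MIC by broth microdilution, run in duplicate. All compounds are read as MIC-0 (complete inhibition).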
# Enterobacter cloacae = assay: Antibacterial activity against Enterobacter cloacae ATCC 13047 by microdilution method; format: functional; summary of the method: as §1
# [18] = Activity of AAC(3)-4 (unknown origin) assessed as compound acetylation activity by Ellman's method
# Staphylococcus aureus [19] = assay: Antibacterial activity against Staphylococcus aureus NRS383 (USA 200) by microdilution method; format: functional; summary of the method: as §1
# Pseudomonas aeruginosa = assay: Antibacterial activity against Pseudomonas aeruginosa ATCC 27853 by microdilution method; format: functional; summary of the method: as §1
# Candida albicans [20] = assay: Antifungal activity against azole-resistant Candida albicans MYA-1003 after 48 hrs by microbroth dilution method; format: functional; conditions: MYA-1003, 48 h; summary of the method: as §2
# Staphylococcus aureus [21] = assay: Antibacterial activity against Staphylococcus aureus ATCC 29213 by microdilution method; format: functional; summary of the method: as §1
# [22] = system: Staphylococcus epidermidis; assay: Antibacterial activity against Staphylococcus epidermidis ATCC 12228 by microdilution method; format: functional; summary of the method: as §1
# [23] = system: Mycobacterium tuberculosis; assay: Activity of Mycobacterium tuberculosis Eis assessed as compound acetylation activity by Ellman's method
smiles,measurement,setting,value
CCCCCCCCCCCCCCCCSC[C@@H]1O[C@@H](O[C@@H]2[C@@H](O)[C@H](O[C@@H]3O[C@@H](CN)[C@H](O)[C@@H](O)[C@@H]3N)[C@@H](N)C[C@H]2N)[C@@H](O)[C@H](N)[C@H]1O (stereo in doubt),MIC,Salmonella enterica,> 128 µg/mL
same,Activity,[1],inactive
same,Activity,[2],inactive
same,MIC,Candida albicans [3],3.9 µg/mL
same,Activity,[4],inactive
same,MIC,Klebsiella pneumoniae,> 128 µg/mL
same,MIC,Acinetobacter baumannii,> 128 µg/mL
same,"hemolysis at 1 h, 62.5 ug/ml",[5],81%
same,"hemolysis at 1 h, 7.8 ug/ml",[6],16%
same,MIC,Candida albicans [7],3.9 µg/mL
same,MIC,Staphylococcus aureus [8],128 µg/mL
same,MIC,Enterococcus,128 µg/mL
same,MIC,Candida albicans [9],3.9 µg/mL
same,MIC,Candida albicans [10],3.9 µg/mL
same,MIC,Candida albicans [11],3.9 µg/mL
same,MIC,Staphylococcus aureus [12],> 128 µg/mL
same,MIC,Candida albicans [13],3.9 µg/mL
same,MIC,Staphylococcus aureus [14],128 µg/mL
same,MIC,Staphylococcus aureus [15],> 128 µg/mL
same,MIC,Bacillus subtilis,> 128 µg/mL
same,MIC,Escherichia coli,> 128 µg/mL
same,MIC,[16],8 µg/mL
same,Activity,Serratia marcescens,inactive
same,Activity,[17],Toxic
same,MIC,Aspergillus nidulans,1.95 µg/mL
same,MIC,Enterobacter cloacae,> 128 µg/mL
same,Activity,[18],inactive
same,MIC,Staphylococcus aureus [19],> 128 µg/mL
same,MIC,Pseudomonas aeruginosa,> 128 µg/mL
same,MIC,Candida albicans [20],3.9 µg/mL
same,MIC,Staphylococcus aureus [21],> 128 µg/mL
same,MIC,[22],> 128 µg/mL
same,Activity,[23],inactive
